Measurements taken from ChEMBL document CHEMBL1122849, “Synthesis and properties of bis(2,2-dimethylaziridinyl)phosphinic amides: a series of new antineoplastic agents” (1985).
“And” between values parts separate entries of the source, which are not always exact repeats. Identical values can stand only once.

How the values were obtained:
P388 [1] = experiment: Compound was evaluated for the antineoplastic activity against P388 leukemia at an optimal dose of 256 mg/kg administered intraperitoneally; format: functional, Mus musculus; settings: route intraperitoneal
Mus musculus [2] = species on record: Mus musculus; experiment: Tumor free mice out of 6 surviving to day 30 or beyond was determined; format: functional
In short: (§1)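 Surviving mice were autopsied when the experiment ended. A mouse was scored cured if tumor-free with no visible disease at day 30 (P388, L1210) or day 60 (B16, C26, M109). Groups held 6, 10 or 8 mice.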

B16 [3] = experiment: Compound was evaluated for the antineoplastic activity on B16 Melanoma cells at the optimal dose of 80 mg/kg through intraperitoneal route on days 1,5,9; format: functional, Mus musculus
B16 [4] = experiment: Compound was evaluated for the antineoplastic activity on B16 Melanoma cells at the optimal dose of 120 mg/kg through intraperitoneal route on days 1,5,9; format: functional, Mus musculus
B16 [5] = experiment: Compound was evaluated for the antineoplastic activity on B16 Melanoma cells at the optimal dose of 160 mg/kg through intraperitoneal route on days 1,5,9; format: functional, Mus musculus
Colon 26 [6] = experiment: Antitumor activity against C26 implants through intraperitoneal route along with the optimal dose of 50 mg/kg through intraperitoneal injection on 1,4 days; format: functional, Mus musculus
P388 [7] = experiment: Compound was evaluated for the antineoplastic activity against P388 leukemia at an optimal dose of 64 mg/kg administered intraperitoneally; format: functional, Mus musculus; settings: route intraperitoneal
Mus musculus [8] = species on record: Mus musculus; experiment: Tumor free mice out of 10 surviving to day 60 was determined; format: functional; in short: as §1
B16 [9] = experiment: Compound was evaluated for the antineoplastic activity on B16 Melanoma cells at the optimal dose of 24 mg/kg through intraperitoneal route on days 1,5,9; format: functional, Mus musculus
B16 [10] = experiment: Compound was evaluated for the antineoplastic activity on B16 Melanoma cells at the optimal dose of 36 mg/kg through intraperitoneal route on days 1,5, 9; format: functional, Mus musculus
B16 [11] = experiment: Compound was evaluated for the antineoplastic activity on B16 Melanoma cells at the optimal dose of 18 mg/kg through intraperitoneal route on days 1,5, 9; format: functional, Mus musculus
P388 [12] = experiment: Compound was evaluated for the antineoplastic activity against P388 leukemia at an optimal dose of 128 mg/kg administered intraperitoneally; format: functional, Mus musculus; settings: route intraperitoneal
B16 [13] = experiment: (§2) Compound was evaluated for the antineoplastic activity on B16 Melanoma cells at the optimal dose of 40 mg/kg through intraperitoneal route on days 1,5,9; format: functional, Mus musculus
M109 [14] = experiment: Antitumor activity against M109 implants through subcutaneous route along with the optimal dose of 70 mg/kg through intraperitoneal route on 1,4 days; format: functional, Mus musculus
B16 [15] = experiment: as §2; format: functional, Mus musculus; remark: listed apart in the source
Mus musculus [16] = species on record: Mus musculus; experiment: Tumor free mice out of 8 surviving to day 60 or beyond was determined; format: functional; in short: as §1
M109 [17] = experiment: Antitumor activity against M109 implants through subcutaneous route along with the optimal dose of 70 mg/kg through intravenously route on 1,4 days; format: functional, Mus musculus; settings: route intravenous
L1210 [18] = experiment: Compound was evaluated for the antineoplastic activity on L1210 leukemia cell line at the optimal dose of 60 mg/kg administered intraperitoneally on day 1 following intraperitoneal implant of 10e 6 L1210 cells, in six mice; format: functional, Mus musculus
Colon 26 [19] = experiment: Antitumor activity against C26 implants through intraperitoneal route along with the optimal dose of 80 mg/kg through intraperitoneal injection on 1,4 days; format: functional, Mus musculus
Colon 26 [20] = experiment: Antitumor activity against C26 implants through intraperitoneal route along with the optimal dose of 120 mg/kg through intraperitoneal injection on 1,4 days; format: functional, Mus musculus
B16 [21] = experiment: Compound was evaluated for the antineoplastic activity on B16 Melanoma cells at the optimal dose of 100 mg/kg through intraperitoneal route on days 1,5,9; format: functional, Mus musculus
M109 [22] = experiment: Antitumor activity against M109 implants through intraperitoneal route along with the optimal dose of 150 mg/kg through intraperitoneal route on 1,4 days; format: functional, Mus musculus
Colon 26 [23] = experiment: Antitumor activity against C26 implants through subcutaneous route along with the optimal dose of 50 mg/kg through intraperitoneal injection on 1,4 days; format: functional, Mus musculus
B16 [24] = experiment: Compound was evaluated for the antineoplastic activity on B16 Melanoma cells at the optimal dose of 50 mg/kg through intraperitoneal route on days 1,5,9; format: functional, Mus musculus
Colon 26 [25] = experiment: Antitumor activity against C26 implants through subcutaneous route along with the optimal dose of 120 mg/kg through intraperitoneal injection on 5,8 days; format: functional, Mus musculus
M109 [26] = experiment: Antitumor activity against M109 implants through subcutaneous route along with the optimal dose of 100 mg/kg through intraperitoneal route on 1,4 days; format: functional, Mus musculus
P388 [27] = experiment: Compound was evaluated for the antineoplastic activity against P388 leukemia at an optimal dose of 80 mg/kg administered intraperitoneally; format: functional, Mus musculus; settings: route intraperitoneal
Colon 26 [28] = experiment: Antitumor activity against C26 implants through intraperitoneal route along with the optimal dose of 120 mg/kg through intraperitoneal injection on 5,8 days; format: functional, Mus musculus
P388 [29] = experiment: Compound was evaluated for the antineoplastic activity against P388 leukemia at an optimal dose of 100 mg/kg administered intraperitoneally; format: functional, Mus musculus; settings: route intraperitoneal
L1210 [30] = experiment: Compound was evaluated for the antineoplastic activity on L1210 leukemia cell line at the optimal dose of 180 mg/kg administered intraperitoneally on day 1 following intraperitoneal implant of 10e 6 L1210 cells, in six mice.9; format: functional, Mus musculus
B16 [31] = experiment: Compound was evaluated for the antineoplastic activity on B16 Melanoma cells at the optimal dose of 10 mg/kg through intraperitoneal route on days 1,5,9; format: functional, Mus musculus
Colon 26 [32] = experiment: Antitumor activity against C26 implants through subcutaneous route along with the optimal dose of 60 mg/kg through intraperitoneal injection on 1,4 days; format: functional, Mus musculus
B16 [33] = experiment: Compound was evaluated for the antineoplastic activity on B16 Melanoma cells at the optimal dose of 60 mg/kg through intraperitoneal route on days 1,5,9; format: functional, Mus musculus
Colon 26 [34] = experiment: Antitumor activity against C26 implants through subcutaneous route along with the optimal dose of 25 mg/kg through intraperitoneal injection on 1,4 days; format: functional, Mus musculus
Colon 26 [35] = experiment: Antitumor activity against C26 implants through intraperitoneal route along with the optimal dose of 60 mg/kg through intraperitoneal injection on 1,4 days; format: functional, Mus musculus
L1210 [36] = experiment: Compound was evaluated for the antineoplastic activity on L1210 leukemia cell line at the optimal dose of 180 mg/kg administered intraperitoneally on day 1 following intraperitoneal implant of 10e 6 L1210 cells, in six mice; format: functional, Mus musculus

COCCCNP(=O)(N1CC1(C)C)N1CC1(C)C (stereo not drawn)
T/C (P388 [1]): 225%
Survivors (Mus musculus [2]): 1
T/C (B16 [3]): 160%

CCNP(=O)(N1CC1(C)C)N1CC1(C)C (stereo not drawn)
T/C (P388 [1]): 288%
T/C (B16 [4]): 148%

CC1(C)CN1P(=O)(N1CCCCC1)N1CC1(C)C (stereo not drawn)
T/C (P388 [1]): 218%
T/C (B16 [5]): 132%

CN(C)CCCNP(=O)(N1CC1(C)C)N1CC1(C)C (stereo not drawn)
T/C (Colon 26 [6]): 170%
T/C (P388 [7]): 231%
Survivors (Mus musculus [8]): 2
T/C (B16 [3]; 80 mg/kg): 210% and 172%

CC1(C)CN1P(=O)(N1CCOCC1)N1CC1(C)C (stereo not drawn)
T/C (P388 [1]): 247%
T/C (B16 [5]): 160%

O=C(O)CCCc1ccc(N(CCCl)CCCl)cc1 [CHLORAMBUCIL]
T/C (B16 [9]): 121%
T/C (B16 [10]): 125%
T/C (B16 [11]): 132%

CCCCNP(=O)(N1CC1(C)C)N1CC1(C)C (stereo not drawn)
T/C (P388 [1]): 238%
T/C (B16 [4]): 157%

CN1CCN(P(=O)(N2CC2(C)C)N2CC2(C)C)CC1 (stereo not drawn)
T/C (P388 [12]): 224%
T/C (B16 [3]): 170%

CC1(C)CN1P(=O)(NC1CCCCC1)N1CC1(C)C (stereo not drawn)
T/C (P388 [1]): 106%

CC1(C)CN1P(N)(=O)N1CC1(C)C (stereo not drawn)
T/C (B16 [13]): 110%
T/C (M109 [14]): 99%
T/C (B16 [15]): 214%
Survivors (Mus musculus [16]): 3 and 2
T/C (M109 [17]): 104%
T/C (P388 [1]): 206%
T/C (L1210 [18]): 164%
T/C (Colon 26 [19]): 221%
T/C (Colon 26 [20]): 190%
T/C (B16 [21]): 310% and 181%
T/C (B16 [4]; 120 mg/kg): 191% and 180%
Survivors (Mus musculus [8]): 3 and 2
T/C (M109 [22]): 157%
T/C (Colon 26 [23]): 127%
T/C (B16 [24]): 123%
T/C (B16 [3]): 210%

CCCNP(=O)(N1CC1(C)C)N1CC1(C)C (stereo not drawn)
T/C (P388 [1]): 363%
Survivors (Mus musculus [2]): 2
T/C (B16 [4]): 144%
T/C (B16 [3]): 162%

CCOP(=O)(N1CC1(C)C)N1CC1(C)C (stereo not drawn)
T/C (Colon 26 [25]): 130%
T/C (M109 [26]): 104%
T/C (B16 [21]): 188% and 119%
Survivors (Mus musculus [2]): 2
T/C (P388 [27]): 272%
T/C (M109 [22]): 146%
T/C (Colon 26 [28]): 144%

O=P1(N(CCCl)CCCl)NCCCO1 (stereo not drawn) [CYCLOPHOSPHAMIDE ANHYDROUS]
Survivors (Mus musculus [16]): 1
T/C (B16 [21]): 143% and 205%
T/C (B16 [4]): 180%

CCOC(=O)NP(=O)(N1CC1(C)C)N1CC1(C)C (stereo not drawn) [METUREDEPA]
T/C (P388 [29]): 244%

CC1(C)CN1P(=O)(Nc1ccccc1)N1CC1(C)C (stereo not drawn) [PHOSPHINIC ANILIDE DERIVATE]
T/C (P388 [1]): 169%

CN(C)P(=O)(N1CC1(C)C)N1CC1(C)C (stereo not drawn)
T/C (L1210 [30]): 207%
T/C (B16 [31]): 108%
T/C (Colon 26 [19]): 127%
T/C (Colon 26 [32]): 125%
T/C (P388 [12]): 272%
T/C (B16 [4]): 153%
T/C (B16 [33]): 118%

CNP(=O)(N1CC1(C)C)N1CC1(C)C (stereo not drawn)
T/C (Colon 26 [34]): 151%
T/C (B16 [31]): 126%
T/C (Colon 26 [35]): 166%
T/C (P388 [12]): 239%
T/C (L1210 [36]): 207%
Survivors (Mus musculus [2]): 1
T/C (B16 [4]): 153%
T/C (B16 [33]): 120%
